Assay results published in ChEMBL document CHEMBL3045579, “Herbicidal activity of cineole derivatives” (2010).
Calls of active or inactive are those of the source. No cut-off for these calls is given here.

Assays:
Format in all cases: functional
[1] = tested on: Lolium rigidum; assay: Pre-emergence herbicidal activity against Lolium rigidum seeds assessed as seed germination at 0.1 mol/l at 25 degC after 72 hr by laboratory-based agar medium bioassay relative to 1,8-Cineole
Procedure, shortened: (§1)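 Agar-plate assay as above: compound in organic solvent evaporated onto Ca/B water agar, 10 seeds × 5 dishes, 72 h at 25 °C in light. Germination, root length or shoot length at 0.1 mol L^-1 expressed relative to 1,8-cineole.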

[2] = tested on: Lolium rigidum; assay: Pre-emergence herbicidal activity against Lolium rigidum seeds assessed as shoot length at 0.1 mol/l at 25 degC after 72 hr by laboratory-based agar medium bioassay relative to 1,8-Cineole; procedure, shortened: as §1
[3] = tested on: Radish; assay: Pre-emergence herbicidal activity against Raphanus sativus var.Long scarlet (radish) seeds assessed as root length at 0.1 mol/l at 25 degC after 72 hr by laboratory-based agar medium bioassay relative to control
Procedure, shortened: (§2)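 Solutions tested at 1 to 1 × 10^-4 mol L^-1. 10 seeds/dish, 5 randomized replicate dishes angled ~70°. Incubated 72 h at 25 °C in light. Solvent and no-solvent controls. Germination, root length and shoot length recorded.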

[4] = tested on: Lolium rigidum; assay: Pre-emergence herbicidal activity against Lolium rigidum seeds assessed as concentration required to suppress shoot growth at 25 degC after 72 hr by laboratory-based agar medium bioassay
[5] = tested on: Lolium rigidum; assay: Pre-emergence herbicidal activity against Lolium rigidum seeds assessed as concentration required to suppress seed germination at 25 degC after 72 hr by laboratory-based agar medium bioassay
[6] = tested on: Lolium rigidum; assay: Pre-emergence herbicidal activity against Lolium rigidum seeds assessed as concentration required to suppress root growth at 25 degC after 72 hr by laboratory-based agar medium bioassay
[7] = tested on: Radish; assay: Pre-emergence herbicidal activity against Raphanus sativus var.Long scarlet (radish) seeds assessed as concentration required to suppress seed germination at 25 degC after 72 hr by laboratory-based agar medium bioassay
[8] = tested on: Radish; assay: Pre-emergence herbicidal activity against Raphanus sativus var.Long scarlet (radish) seeds assessed as concentration required to suppress shoot growth at 25 degC after 72 hr by laboratory-based agar medium bioassay
[9] = tested on: Radish; assay: Pre-emergence herbicidal activity against Raphanus sativus var.Long scarlet (radish) seeds assessed as concentration required to suppress root growth at 25 degC after 72 hr by laboratory-based agar medium bioassay
[10] = tested on: Lolium rigidum; assay: Pre-emergence herbicidal activity against Lolium rigidum seeds assessed as root length at 0.1 mol/l at 25 degC after 72 hr by laboratory-based agar medium bioassay relative to 1,8-Cineole; procedure, shortened: as §1
[11] = tested on: Radish; assay: Pre-emergence herbicidal activity against Raphanus sativus var.Long scarlet (radish) seeds assessed as seed germination at 0.1 mol/l at 25 degC after 72 hr by laboratory-based agar medium bioassay relative to 1,8-Cineole; procedure, shortened: as §1
[12] = tested on: Radish; assay: Pre-emergence herbicidal activity against Raphanus sativus var.Long scarlet (radish) seeds assessed as shoot length at 0.1 mol/l at 25 degC after 72 hr by laboratory-based agar medium bioassay relative to 1,8-Cineole; procedure, shortened: as §1
[13] = tested on: Radish; assay: Pre-emergence herbicidal activity against Raphanus sativus var.Long scarlet (radish) seeds assessed as root length at 0.1 mol/l at 25 degC after 72 hr by laboratory-based agar medium bioassay relative to 1,8-Cineole; procedure, shortened: as §1
[14] = tested on: Lolium rigidum; assay: Pre-emergence herbicidal activity against Lolium rigidum seeds assessed as seed germination at 0.1 mol/l at 25 degC after 72 hr by laboratory-based agar medium bioassay relative to control; procedure, shortened: as §2
[15] = tested on: Lolium rigidum; assay: Pre-emergence herbicidal activity against Lolium rigidum seeds assessed as shoot length at 0.1 mol/l at 25 degC after 72 hr by laboratory-based agar medium bioassay relative to control; procedure, shortened: as §2
[16] = tested on: Lolium rigidum; assay: Pre-emergence herbicidal activity against Lolium rigidum seeds assessed as root length at 0.1 mol/l at 25 degC after 72 hr by laboratory-based agar medium bioassay relative to control; procedure, shortened: as §2
[17] = tested on: Radish; assay: Pre-emergence herbicidal activity against Raphanus sativus var.Long scarlet (radish) seeds assessed as seed germination at 0.1 mol/l at 25 degC after 72 hr by laboratory-based agar medium bioassay relative to control; procedure, shortened: as §2
[18] = tested on: Radish; assay: Pre-emergence herbicidal activity against Raphanus sativus var.Long scarlet (radish) seeds assessed as shoot length at 0.1 mol/l at 25 degC after 72 hr by laboratory-based agar medium bioassay relative to control; procedure, shortened: as §2

Row | SMILES | Activity [3] | Activity [4] | Activity [5] | Activity [6] | Activity [7] | Activity [8] | Activity [9] | Ratio [11] | Ratio [13] | Activity [14] | Activity [15] | Activity [16] | Activity [17] | Activity [18] | inhibition [1] | inhibition [2] | inhibition [10] | inhibition [12] | inhibition [11] | inhibition [13] | other results
1 | CC(C)[C@]12CC[C@@](C)(O1)[C@H](O)C2 (racemic) [2-Exo-hydroxy-1,4-cineole] | 9.9% | 0.1 mol/L | 0.1 mol/L | 0.01 mol/L | 0.1 mol/L | 0.1 mol/L | 0.1 mol/L | 13.1 | 3.7 | 21.7% | 23.1% | 6.1% | 2.6% | 41.7% |  |  |  |  |  |  | Ratio [1]: 1.4; Ratio [2]: 1.2; Ratio [10]: 3.7; Ratio [12]: 1.6
2 | CC(=O)O[C@@H]1C[C@@]2(C(C)C)CC[C@@]1(C)O2 (racemic) [2-exo-acetoxy-1,4-cineole] | 2.7% | 0.01 mol/L | 0.1 mol/L | 0.01 mol/L | 0.01 mol/L | 0.01 mol/L | 0.01 mol/L | 7.5 | 3.5 | 0% | 0% | 0% | 4.5% | 0% | Active | Active | Active | Active |  |  | 
3 | CCCC(=O)O[C@@H]1C[C@@]2(C(C)C)CC[C@@]1(C)O2 (racemic) [2-exo-butoxy-1,4-cineole] |  |  |  |  |  |  |  |  |  |  |  |  |  |  |  |  |  | Active | Active | Active | 
4 | CC(C)[C@]12CC[C@@](C)(O1)[C@H](OC(=O)CC(C)(C)C)C2 (racemic) [2-exo-t-butylacetoxy-1,4-cineole] | 55.8% | 0.1 mol/L | 0.1 mol/L | 0.01 mol/L | 0.1 mol/L | 0.01 mol/L | 0.01 mol/L | 0.8 | 0.7 |  |  |  | 42.9% | 71.2% |  |  |  |  |  |  | Ratio [12]: 0.9
5 | CC(=O)O[C@H]1C[C@@]2(C)CC[C@H]1C(C)(C)O2 (racemic) [3-Exo-acetoxy-1,8-cineole] | 29.2% | 0.1 mol/L | 0.1 mol/L | 0.1 mol/L | 0.01 mol/L | 1 mol/L | 0.01 mol/L | 1.8 | 1.3 | 34.1% | 21.3% | 7.6% | 18.9% | 64.3% |  |  |  |  |  |  | Ratio [1]: 0.9; Ratio [2]: 1.3; Ratio [10]: 2.9; Ratio [12]: 1
6 | CC1(C)O[C@]2(C)CC[C@@H]1[C@@H](OC(=O)c1ccccc1)C2 (racemic) [3-exo-benzoxy-1,8-cineole] | 42.4% | 0.1 mol/L | 0.1 mol/L | 0.01 mol/L | 1 mol/L | 0.1 mol/L | 0.01 mol/L | 0.3 | 0.8 | 82.2% | 41.6% | 10.9% | 98% | 61% |  |  |  |  |  |  | Ratio [1]: 0.4; Ratio [2]: 0.7; Ratio [10]: 2.1; Ratio [12]: 1.1
7 | CC1(C)O[C@]2(C)CC[C@@H]1[C@@H](O)C2 (racemic) [3-exo-hydroxy-1,8-cineole] | 26.8% | 0.01 mol/L | 0.1 mol/L | 0.1 mol/L | 0.1 mol/L | 0.1 mol/L | 0.01 mol/L | 14.2 | 1.4 | 2.6% | 10.2% | 16.6% | 2.4% | 46.5% |  |  |  |  |  |  | Ratio [1]: 11.6; Ratio [2]: 2.8; Ratio [10]: 1.3; Ratio [12]: 1.4
8 | CC1(C)OC2(C)CC[C@H]1C[C@H]2O (single isomer, unassigned) [2-endo-hydroxy-1,8-cineole] | 6.8% | 0.01 mol/L | 0.1 mol/L | 0.1 mol/L | 0.01 mol/L | 0.1 mol/L | 0.01 mol/L | 13.1 | 5.5 | 51.5% | 15.4% | 39.5% | 2.6% | 0% |  |  |  | Active |  |  | Ratio [1]: 0.6; Ratio [2]: 1.8; Ratio [10]: 0.6
9 | CC(=O)O [ACETIC ACID] | 0% | 0.01 mol/L | 0.1 mol/L | 0.01 mol/L | 0.1 mol/L | 0.1 mol/L | 0.1 mol/L |  |  | 0% | 0% | 0% | 0% | 0% | Active | Active | Active | Active | Active | Active | 
10 | O=C(O)c1ccccc1 [BENZOIC ACID] | 0% | 0.0001 mol/L | 0.01 mol/L | 0.0001 mol/L | 0.1 mol/L | 0.01 mol/L | 0.01 mol/L |  |  | 0% | 0% | 0% | 0% | 0% | Active | Active | Active | Active | Active | Active | 
11 | CCCC(=O)O [BUTYRIC ACID] | 0% | 0.1 mol/L | 0.01 mol/L | 0.01 mol/L | 0.1 mol/L | 0.01 mol/L | 0.01 mol/L |  |  | 0% | 0% | 0% | 0% | 0% | Active | Active | Active | Active | Active | Active | 
12 | CCCCCC(=O)O [HEXANOATE] | 0% | 0.0001 mol/L | 0.01 mol/L | 0.0001 mol/L | 0.1 mol/L | 0.1 mol/L | 0.001 mol/L |  |  | 0% | 0% | 0% | 0% | 0% | Active | Active | Active | Active | Active | Active | 
13 | CC(C)(C)CC(=O)O [T-BUTYLACETIC ACID] | 0% | 0.0001 mol/L | 0.01 mol/L | 0.0001 mol/L | 0.1 mol/L | 0.1 mol/L | 0.01 mol/L |  |  | 0% | 0% | 0% | 0% | 0% | Active | Active | Active | Active | Active | Active | 
